Screening results as filed in PubChem.
In the library only some 4.1% were active in any assay of this set; here they are far more common.
TAG inh = reduces triacylglycerol accumulation in H9c2 cells. Nile Red lipid (TAG) fluorescence; cells loaded with 200 µM oleic acid. inhibition, % at 12.5 µM. hit rate 0.66% among 230,000. AID 651582;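 active means pattern-corrected inhibition of lipid staining of at least 50% with the nuclear-stain viability signal not falling by more than 50%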;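 further: 0% = DMSO wells and 100% = triacsin C control wells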
Tb MetRS inh = Trypanosoma brucei MetRS inhibition; purified T. brucei MetRS, ATP depletion, Kinase-Glo luminescence; inhibition, % at 11.9 µM; hit rate 0.4% among 360,000;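 active means inhibition above a per-plate cutoff of the control wells' mean inhibition plus 3 SD, cut at about 5.5% in these data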;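 further: 0% = DMSO wells median and 100% = median of wells with control inhibitor compound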
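Material: T. brucei methionyl-tRNA synthetase, purified; reagent: substrates ATP, L-methionine and bulk Escherichia coli tRNA; dosing: 11.9 µM single point; timing: 15 min plus 2 h at 25 °C; detection: luminescence of leftover ATP; evaluation: % inhibition; control set: DMSO-only wells as low control; replicates: singlicate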
Efflux pump mplx = blocks antifungal efflux pumps in multiplex yeast assay; S. cerevisiae Candida pump triplex, Nile Red efflux; inhibition, % at 10 µM; hit rate 0.44% among 330,000;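 active means plate passing quality check with inhibition over a set limit, or well fluorescence over plate mean plus 4 SD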;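 further: Nile Red retained in pooled yeast measured as flow cytometry median fluorescence; 0% = buffer negative control and 100% = Enniatin B positive control; higher means more Nile Red kept so more efflux inhibition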
SMARCA2 act = increases SMARCA2 function in MMTV reporter cells; activation, % at 9.1 µM; hit rate 1% among 370,000; AID 652017; MG213 cells, MMTV-luciferase reporter, dexamethasone, overnight; in the data active means activation above about 7.8%;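 further: 0% = vehicle wells and 100% = reference activator wells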
AHR activator = activators of human aryl hydrocarbon receptor. activation, % at 5 µM. AHR-responsive luciferase reporter cells, luminescence. AID 2796. P35869. hit rate 2.5% among 320,000; in the data active means activation above about 47%;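 further: 0% = vehicle wells and 100% = reference agonist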
Target sequence (P35869 whole entry, looked up): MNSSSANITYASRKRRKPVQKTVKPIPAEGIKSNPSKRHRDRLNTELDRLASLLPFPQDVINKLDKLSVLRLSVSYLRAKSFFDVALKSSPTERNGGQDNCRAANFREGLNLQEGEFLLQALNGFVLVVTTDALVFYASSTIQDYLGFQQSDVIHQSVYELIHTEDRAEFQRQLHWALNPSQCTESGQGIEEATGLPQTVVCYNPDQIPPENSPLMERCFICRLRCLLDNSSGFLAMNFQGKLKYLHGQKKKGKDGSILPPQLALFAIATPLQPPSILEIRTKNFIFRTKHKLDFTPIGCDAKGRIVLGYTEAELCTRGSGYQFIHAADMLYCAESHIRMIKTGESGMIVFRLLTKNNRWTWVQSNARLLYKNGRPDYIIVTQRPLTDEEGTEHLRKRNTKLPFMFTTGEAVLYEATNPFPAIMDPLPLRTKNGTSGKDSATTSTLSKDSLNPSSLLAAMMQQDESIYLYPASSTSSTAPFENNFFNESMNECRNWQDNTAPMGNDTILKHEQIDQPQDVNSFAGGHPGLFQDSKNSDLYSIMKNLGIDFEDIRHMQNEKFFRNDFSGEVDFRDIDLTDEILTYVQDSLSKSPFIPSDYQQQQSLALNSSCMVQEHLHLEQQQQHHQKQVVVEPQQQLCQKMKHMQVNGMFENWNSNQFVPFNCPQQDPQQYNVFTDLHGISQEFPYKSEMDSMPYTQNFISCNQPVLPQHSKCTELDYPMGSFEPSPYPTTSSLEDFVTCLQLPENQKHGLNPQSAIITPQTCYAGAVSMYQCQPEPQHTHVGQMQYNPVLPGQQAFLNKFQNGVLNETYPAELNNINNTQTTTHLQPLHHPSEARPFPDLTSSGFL
Starred values were filed as active, the others as inactive; x = not tested or not shown.

SMILES | TAG inh | Tb MetRS inh | Efflux pump mplx | SMARCA2 act | AHR activator
COc1ccc(C(C)=O)cc1CSC(=S)N1CCSCC1 | x | x | x | -6 | x
COc1ccc(NC2=C(NC(C)=O)C(=O)c3ccccc3C2=O)cc1 | x | -1 | 0 | -1 | 12
CC(=O)Nc1c(-c2ccc3ccccc3c2)nc2ccccn12 | x | -2 | 0 | 7 | 51*
Cc1c(-c2nc(-c3ccncc3)no2)cccc1[N+](=O)[O-] | 3 | 0 | 0 | 1 | 65*
Nc1c(C(=O)Nc2ccc3c(c2)OCCO3)nnn1Cc1ccc(Br)cc1 | -15 | 0 | 0 | 5 | 51*
CCOC(=O)c1c(C)oc2c1c(CN1CCN(C(=O)OCC)CC1)c(O)c1ccccc12 | x | 1 | 0 | 3 | 50*
CC1=NN(C(N)=S)C(=O)C1N=Nc1ccc(S(N)(=O)=O)cc1 (centres undefined) | -2 | -1 | 0 | -1 | 0
Cc1nc(NC(=O)c2ccco2)sc1-c1csc(Nc2ccc(Cl)cc2)n1 | x | 0 | 0 | 2 | 75*
Brc1ccccc1-c1nc(-c2ccccc2)no1 | x | x | 0 | x | 50*
O=C(CN1CCC(NC(=O)Nc2ccc(Cl)cc2)CC1)Nc1ccc2c(c1)OCCO2 | x | x | x | -7 | x
CN(Cc1ccccc1)C(=O)OCc1cn(Cc2cccc(Cl)c2)nn1 | x | x | x | -3 | x
COc1cccc2c1C(=O)c1c(O)c3c(c(O)c1C2=O)C[C@](O)(C(C)=O)C[C@H]3O[C@@H]1C[C@@H](N)[C@@H](O)[C@@H](C)O1 | -38 | -1 | 0 | -12 | 65*
COc1ccc(/C=C/c2c(-c3cccc(C)c3)oc3ccc(N4CCOCC4)cc23)cc1 | 27 | 0 | 0 | -1 | 62*
CN(c1cccnc1)c1ccc(NC(=O)Cc2c[nH]c3ccccc23)cc1-c1cccnc1F | x | x | x | 3 | x
COC(=O)[C@]12C[C@H](CC(=O)NCc3ccccc3)C(=O)N(CCc3ccc(OC)c(OC)c3)C1=C[C@H](C(C)C)O[C@@H]2C1CC1 | x | x | x | -2 | x
COc1ccc(-c2cc(OC)c3ccccc3n2)cc1 | x | -1 | 0 | 0 | 60*
COC(=O)c1nc[nH]c1[N+](=O)[O-] | -12 | 0 | x | 0 | x
C[C@@H]1CN([C@@H](C)CO)C(=O)c2ccccc2-c2ccccc2CO[C@@H]1CN(C)Cc1ccc(Cl)c(Cl)c1 | x | x | x | -7 | x
CCn1c(SCC(=O)Nc2ccccc2-c2ccccc2)nnc1-c1cnccn1 | x | x | x | 5 | x
CCCCNc1cccc2c1S(=O)(=O)N[C@H](C)CO2 | x | x | x | -3 | x
COC(=O)C1=C(C)N(Cc2ccccc2)C(=NCc2cccc(Cl)c2)N[C@H]1c1ccccc1 | 38 | 0 | 0 | x | -2
O=C(NCCNc1ccc(Cl)cc1[N+](=O)[O-])c1ccccc1F | -3 | 2 | 0 | 1 | 0
CC1(C)CC(=O)C=C(Nc2ccc(Cl)c(Br)c2)C1 | x | 2 | 0 | -2 | 68*
Cc1c(C(=O)Nc2nc3ccccc3[nH]2)oc2c(Cl)cccc12 | x | 0 | 0 | 2 | 66*
C[C@H](CO)N1C[C@H](C)[C@H](CN(C)C(=O)Nc2ccc3c(c2)OCO3)OCc2cnnn2CCCC1=O | x | x | x | 4 | x
SMILES | TAG inh | Tb MetRS inh | Efflux pump mplx | SMARCA2 act | AHR activator
Nc1ccc2nc(-c3ccccn3)[nH]c2c1 | x | -2 | 0 | 6 | 39
C/C(CCc1oc2c(Br)cc(Br)cc2c1-c1ccc(C)o1)=N\O | x | 15* | 0 | 0 | 20
C[C@@H]1COc2cc(Br)ccc2S(=O)(=O)N1Cc1cn(Cc2ccc(Br)cc2)nn1 | x | x | x | -3 | x
CCCN1CCCCC(NC(=O)c2ccccc2C)C1=O (centres undefined) | x | x | x | 6 | x
Cc1cccc(-n2c(=O)[nH]c3c(C(N)=O)nc(C(C)C)nc32)c1 | x | 0 | 0 | -1 | 53*
CC(C)c1ccc(NC(=O)Nc2nc(C(N)c3ccccc3)cs2)cc1 (centres undefined) | 36 | 0 | x | -5 | x
O=C(NCc1ccc(C(=O)N2CCCN(Cc3ccccc3)CC2)cc1)c1cccc(Br)c1 | x | x | x | -6 | x
c1ccc(-n2c(SCc3cccc4ccccc34)nnc2-c2ccncc2)cc1 | x | x | x | -4 | x
CCCCNC(=O)C[C@H]1C[C@@]2(C(=O)OC)C(=C[C@H](COCc3ccccc3)O[C@@H]2C)N(CCC2=CCCCC2)C1=O | x | x | x | -2 | x
COc1ccccc1-c1sc2cc3c(cc2c1C#CCO)OCO3 | -4 | 0 | 3 | 1 | 67*
N#Cc1c(C(F)(F)F)cc(-c2ccccc2)nc1SCCN1CCOCC1 | x | 0 | 0 | -3 | 55*
CCc1ccc(/C=N/NC(=O)c2cc(-c3ccncc3)nc3ccccc23)s1 | 47 | 0 | 1 | -2 | 28
C[C@H](O)[C@@H]1C(=O)N2CCc3ccc(N4CCN(C)CC4)cc3[C@@H]2C[C@@H]1N(C)C(=O)NC1CCCCC1 | -5 | -1 | x | 7.9* | x
C=CCN1[C@@H](C)[C@@H](c2ccccc2)Oc2c(Cl)cccc2S1(=O)=O | x | x | x | 6 | x
CCOC(=O)c1cccc(NC(=O)CN(C)S(=O)(=O)c2ccc(F)cc2)c1 | x | x | x | 0 | x
O=C(/C=C/Nc1ccccc1F)c1cccs1 | x | -2 | -1 | 6 | 57*
COc1cc2cc(CN(Cc3cccs3)C(=S)Nc3ccc(C)cc3)c(=O)[nH]c2cc1OC | x | 0 | 0 | -3 | 50*
CC(=O)c1c(C)[nH]c(C(=O)Nc2cccc(C)c2C)c1C | x | -1 | 0 | -3 | 55*
O=C(Nc1ccc2c(c1)OCO2)c1ccc2nc[nH]c2c1 | 1 | -1 | 0 | 6 | 62*
N#C/C(=N\Nc1cccc2ccccc12)c1nnc2n1CCCCC2 | x | 0 | 0 | 1 | 54*
CCCOc1ccc(-c2cn3ccccc3n2)cc1[N+](=O)[O-] | x | 0 | 0 | 6 | -1
COc1ccc(Cl)cc1Nc1nc(-c2sc(NC(=O)c3ccccc3)nc2C)cs1 | x | x | 0 | x | 95*
CC(=O)O[C@@H]1CCC[C@@]2(C(=O)N(Cc3ccccc3)c3ccc(-c4c(C)noc4C)cc32)[C@H]1NC(=O)CCc1ccccc1 | x | x | x | -4 | x
O=C(Nc1nc(-c2ccccn2)cs1)c1ccccc1-n1cnnn1 | 51* | 0 | 0 | -1 | 20
O=C(CSc1nnc(COc2ccccc2)n1-c1ccc(Cl)cc1)Nc1ccccc1-c1ccccc1 | x | x | x | -7 | x
SMILES | TAG inh | Tb MetRS inh | Efflux pump mplx | SMARCA2 act | AHR activator
Cn1c2ccccc2c2n[nH]c(=O)nc21 | 7 | 0 | 0 | -2 | -2
O=C(Nn1c(-c2ccccc2)nc2ccccc2c1=O)c1ccco1 | x | 0 | 0 | -1 | 58*
COC(=O)C1=C(C)N(Cc2cccc(C(F)(F)F)c2)C(=NCc2cc(OC)c(OC)c(OC)c2)NC1c1ccc(Cl)cc1 (centres undefined) | x | x | x | 0 | x
COc1ccc(/C=N/Nc2ncnc3c2[nH]c2ccc(C)cc23)c(OC)c1OC | 36 | 0 | 0 | 0 | 63*
O=C(COC(=O)c1ccc(Cl)nc1)NNC(=O)c1ccc(Cl)cc1 | 4 | 0 | 0 | 2 | 2
CNc1nc(Nc2ccc(Br)cc2)nc(N)c1[N+](=O)[O-] | x | -1 | 0 | 5 | 70*
NC(=S)Nc1cc(Cl)cc(Cl)c1 | -1 | 0 | 0 | -3 | 0
O=C(Nc1ccc(Cl)c(Cl)c1)C1CCN(c2ncccn2)CC1 | x | x | x | -5 | x
O=C(O)CCC(=O)Nc1ccccc1C(=O)NCCc1ccccc1 | x | -1 | 0 | 5 | 16
